Screens: PubChem, several laboratories
UBC13 polyUb: human UBC13 polyubiquitination inhibition. inhibition, % at 20 µM. UBC13 polyubiquitin chain formation, TR-FRET. P61088. actives 0.47% (n = 330,000); in the data active = inhibition above about 45%, passing the limit was not always enough
Target sequence (P61088 whole entry, looked up): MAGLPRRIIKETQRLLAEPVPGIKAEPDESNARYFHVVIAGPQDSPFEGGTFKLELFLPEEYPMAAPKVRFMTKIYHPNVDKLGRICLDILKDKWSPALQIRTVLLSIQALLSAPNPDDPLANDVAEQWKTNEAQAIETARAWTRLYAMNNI
AI-2 QS mod: Vibrio harveyi AI-2 quorum sensing modulation | Vibrio harveyi JMH597 AI-2 luminescence/OD600 ratio, 9 h; stronger effect = lower value; strain lacks LuxN and CqsS sensors; 0 = neutral-control median | AID 2094 | actives 0.4% (n = 300,000) | activity change, % at 7.5 µM; in the data active = activity change below about -75%, passing the limit was not always enough;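 also: luminescence divided by OD600 gain over 9 h not by final OD600 alone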
T cruzi repl: blocks replication of Trypanosoma cruzi | T. cruzi beta-gal in NIH3T3, luminescence, 90 h | inhibition, % (concentration not given with the values) | actives 1.4% (n = 300,000);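 active = mean inhibition across valid replicates above about 55%, limit read from the data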;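 also: signal also drops with host cell toxicity which is not excluded here; higher percent means less beta-gal luminescence so fewer parasites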
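Assay system: NIH/3T3 fibroblasts plus reporter T. cruzi. Amount: NIH/3T3 cells, 5,000 per well. Buffer or medium: DMEM, 2% fetal bovine serum. Doses: compound pinned at 50 nL/well, DMSO. Schedule: ≥90 h infection period, 3 h prior cell attachment. Signal: luminescent β-galactosidase signal after 60 min lysis. Read-out: parasite load inhibition, %.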
PP1 inh: PP1-alpha (human) inhibition in PP5 counter-screen; purified PP1alpha, OMFP fluorescence; inhibition, % at 6.7 µM; actives 0.9% (n = 320,000);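 active = inhibition above the mean inhibition of all tested compounds plus 3 SD, computed separately for each screening campaign, cut at about 15% in these data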
p-CIP stab down: compounds decreasing mouse p/CIP protein stability | Q05BA5 | F442A p/CIP-EGFP cells, EGFP fluorescence, 16 h | decrease of EGFP signal, % at 10 µM | actives 0.01% (n = 290,000) | AID 1984;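 active = EGFP signal decrease of at least 30% at 10 µM or well 3 SD below plate mean, unless failing retest; inactive = the rest, including hits failing retest or dose response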
PP1 confirm: human PP1 phosphatase inhibition, confirmation; shares compounds with PP1 inh; purified PP1alpha, OMFP substrate fluorescence; inhibition, % at 6.7 µM; actives 52% (n = 1,900); AID 2358;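 active = mean PP1 inhibition above a set limit taken from the earlier primary screen, cut at about 15% in these data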
PP5 inh counter: PP5 phosphatase inhibition, counter-screen for PP1 inhibitors. shares compounds with PP1 inh. purified PP5c, OMFP fluorescence. inhibition, % at 6.7 µM. actives 4% (n = 1,900);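 active = mean PP5 inhibition over triplicate wells above about 9.5% taken from the earlier PP1 screen, limit read from the data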
Target sequence (P53041 whole entry, looked up): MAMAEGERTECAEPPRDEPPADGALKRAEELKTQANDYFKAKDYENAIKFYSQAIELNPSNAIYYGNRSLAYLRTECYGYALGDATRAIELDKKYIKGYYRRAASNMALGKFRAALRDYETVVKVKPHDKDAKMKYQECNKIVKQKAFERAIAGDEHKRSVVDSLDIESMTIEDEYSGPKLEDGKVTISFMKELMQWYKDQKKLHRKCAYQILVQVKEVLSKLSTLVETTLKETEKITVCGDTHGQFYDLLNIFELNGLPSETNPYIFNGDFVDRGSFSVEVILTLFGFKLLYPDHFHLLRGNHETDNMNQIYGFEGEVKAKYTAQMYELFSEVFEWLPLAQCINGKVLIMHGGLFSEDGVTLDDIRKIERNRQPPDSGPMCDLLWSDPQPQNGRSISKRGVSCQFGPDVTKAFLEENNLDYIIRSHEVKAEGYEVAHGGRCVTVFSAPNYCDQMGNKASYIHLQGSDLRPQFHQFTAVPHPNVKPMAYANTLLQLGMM
Hits are given with their value. The list is not random: actives were taken first. Their share in the collection is about 2.8%.

COCCCNCCCOc1ccc(Cl)cc1C(C)(C)C was read as UBC13 polyUb inactive, AI-2 QS mod inactive, T cruzi repl inactive, PP1 inh inactive and p-CIP stab down inactive.
`O=c1cc(-c2c(O)c3ccccc3n(Cc3ccccc3)c2=O)[nH][nH]1` gave UBC13 polyUb inactive, AI-2 QS mod inactive, T cruzi repl inactive, PP1 inh 28.7, p-CIP stab down inactive, PP1 confirm inactive and PP5 inh counter inactive.
For Cc1cc(OC(C)C)nc(NCc2ccccc2)n1 the results were UBC13 polyUb inactive, AI-2 QS mod inactive, T cruzi repl inactive, PP1 inh inactive and p-CIP stab down inactive.
`Cc1ccc2[nH]c(=O)c(CN(Cc3ccccc3)Cc3nnnn3C3CCCC3)cc2c1` gave UBC13 polyUb inactive, AI-2 QS mod inactive, T cruzi repl inactive, PP1 inh inactive and p-CIP stab down inactive.
Screening CCOc1ccc(N2CC(C(=O)NCc3nnnn3-c3ccc(C)c(C)c3)CC2=O)cc1 (stereo unspecified) returned UBC13 polyUb inactive, AI-2 QS mod inactive, T cruzi repl inactive, PP1 inh inactive and p-CIP stab down inactive.
`CC(C)C(OC(=O)CN1C(=O)c2ccccc2C1=O)C(=O)NC1CCCC1` (stereo unspecified) gave UBC13 polyUb inactive, AI-2 QS mod inactive, T cruzi repl inactive, PP1 inh inactive and p-CIP stab down inactive.
`CCOc1ccc(N=Cc2c(C)[nH]n(-c3nc4ccccc4[nH]3)c2=O)cc1` gave UBC13 polyUb inactive, AI-2 QS mod inactive, T cruzi repl inactive, PP1 inh 22.9, p-CIP stab down inactive, PP1 confirm inactive and PP5 inh counter inactive.
CCc1ccc(/C=N/Nc2ncnc3nc[nH]c23)cc1 was read as UBC13 polyUb inactive, AI-2 QS mod inactive, T cruzi repl inactive, PP1 inh inactive and p-CIP stab down inactive.
`CSc1nnc(N2C(=O)C(O)=C(C(=O)c3ccc(C)o3)C2c2ccc(C)cc2)s1` (stereo unspecified) gave UBC13 polyUb inactive, AI-2 QS mod inactive, T cruzi repl inactive, PP1 inh 30, p-CIP stab down inactive, PP1 confirm 25 and PP5 inh counter inactive.
For CC(C)(C)C(=O)Nc1scc(-c2ccc(-c3ccccc3)cc2)c1C(=O)O the results were UBC13 polyUb inactive, AI-2 QS mod inactive, T cruzi repl inactive, PP1 inh 17.6, p-CIP stab down inactive, PP1 confirm inactive and PP5 inh counter inactive.
Screening COc1cc(/C=N/Nc2nc(Nc3ccccc3)nc(-n3nc(C)cc3C)n2)cc(OC)c1OC returned UBC13 polyUb inactive, AI-2 QS mod inactive, T cruzi repl 54.5, PP1 inh 24.2, p-CIP stab down inactive, PP1 confirm 34.5 and PP5 inh counter inactive.
Screening COc1ccc(-c2cc(C(=O)NCCN3CCOCC3)no2)cc1OC returned UBC13 polyUb inactive, AI-2 QS mod inactive, T cruzi repl inactive, PP1 inh 32.0, p-CIP stab down inactive, PP1 confirm inactive and PP5 inh counter inactive.
For CCCCOc1ccc(OCCNC(=O)c2ccco2)cc1 the results were UBC13 polyUb inactive, AI-2 QS mod inactive, T cruzi repl inactive, PP1 inh inactive and p-CIP stab down inactive.
`CC(=O)NCCNC(=O)c1ccc(NC2=NC3CS(=O)(=O)CC3S2)cc1` (stereo unspecified) gave UBC13 polyUb inactive, AI-2 QS mod inactive, T cruzi repl inactive, PP1 inh inactive and p-CIP stab down inactive.
`COc1ccc(/C=C/C(=O)NC(=S)Nc2ccc(S(=O)(=O)N=C(N)N)cc2)cc1OC` gave UBC13 polyUb inactive, AI-2 QS mod inactive, T cruzi repl inactive, PP1 inh 19.7, p-CIP stab down inactive, PP1 confirm 23.1 and PP5 inh counter inactive.
For Cc1cc(C)c(C(=O)OCc2csc(CC(=O)Nc3ccccc3C)n2)c(C)c1 the results were UBC13 polyUb inactive, AI-2 QS mod inactive, T cruzi repl inactive, PP1 inh 20.5, p-CIP stab down inactive, PP1 confirm inactive and PP5 inh counter inactive.
For O=C(NCc1ccccc1)c1ccccc1OCC(=O)N1CCCCC1 the results were UBC13 polyUb inactive, AI-2 QS mod inactive, T cruzi repl inactive, PP1 inh inactive and p-CIP stab down inactive.
For COc1ccc([N+](=O)[O-])cc1NC(=O)N(C)Cc1ccco1 the results were UBC13 polyUb inactive, AI-2 QS mod inactive, T cruzi repl inactive, PP1 inh inactive and p-CIP stab down inactive.
Cc1c(NS(=O)(=O)c2ccc3c(c2)c(=O)n(C)c(=O)n3C)c(=O)n(-c2ccccc2)n1C was read as UBC13 polyUb inactive, AI-2 QS mod inactive, T cruzi repl inactive, PP1 inh 36, p-CIP stab down inactive, PP1 confirm inactive and PP5 inh counter inactive.
`Cc1ccc([N+](=O)[O-])cc1N=C(c1cccc(Br)c1)N1CCOCC1` gave UBC13 polyUb inactive, AI-2 QS mod inactive, T cruzi repl inactive, PP1 inh inactive and p-CIP stab down inactive.
`CCCCN(C(=O)c1cccc(-n2cccc2)c1)c1c(N)n(Cc2ccccc2)c(=O)[nH]c1=O` gave UBC13 polyUb inactive, AI-2 QS mod inactive, T cruzi repl inactive, PP1 inh 34, PP1 confirm inactive and PP5 inh counter inactive.
Screening O=C(COc1nncc2ccccc12)Nc1c(F)c(F)c(F)c(F)c1F returned UBC13 polyUb inactive, AI-2 QS mod inactive, T cruzi repl inactive, PP1 inh inactive and p-CIP stab down inactive.
Screening CCn1c(=O)c(C(=O)NNC(=O)c2ccccc2Br)c(O)c2ccccc21 returned UBC13 polyUb inactive, AI-2 QS mod inactive, T cruzi repl inactive, PP1 inh 21.8, p-CIP stab down inactive, PP1 confirm inactive and PP5 inh counter inactive.
For CCc1cccc(NC(=O)c2ccc(Cn3c(=O)[nH]c4ccsc4c3=O)cc2)c1 the results were UBC13 polyUb inactive, AI-2 QS mod inactive, T cruzi repl inactive, PP1 inh 18.1, p-CIP stab down inactive, PP1 confirm inactive and PP5 inh counter inactive.
For CCc1cccc2c(C(=O)C(NCCCOC)c3ccccc3)c[nH]c12 (stereo unspecified) the results were UBC13 polyUb inactive, AI-2 QS mod inactive, T cruzi repl inconclusive, PP1 inh inactive and p-CIP stab down inactive.
For Cc1ccc2c(c1)C(=O)C(=O)N2CC(=O)OC(C)C the results were UBC13 polyUb inactive, AI-2 QS mod inactive, T cruzi repl inactive, PP1 inh inactive and p-CIP stab down inactive.
Screening COC(=O)c1cccc(NC(=O)NC(=O)c2ccccc2Cl)c1 returned UBC13 polyUb inactive, AI-2 QS mod inactive, T cruzi repl inactive, PP1 inh inactive and p-CIP stab down inactive.
CC(=O)Nc1ccc(SCC(=O)Nc2ccc(Cl)cn2)cc1 was read as UBC13 polyUb inactive, AI-2 QS mod inactive, T cruzi repl inactive, PP1 inh inactive and p-CIP stab down inactive.
For CC1CCN(C(=O)Cn2nc(C(F)(F)F)c3c2CCCC3)CC1 the results were UBC13 polyUb inactive, AI-2 QS mod inactive, T cruzi repl inactive, PP1 inh 34, p-CIP stab down inactive, PP1 confirm inactive and PP5 inh counter inactive.
